# Test results from ChEMBL document CHEMBL3352004, “(7-Benzyloxy-2,3-dihydro-1H-pyrrolo[1,2-a]indol-1-yl)acetic Acids as S1P1 Functional Antagonists” (ACS Med Chem Lett, 2014).
# Active and inactive are the calls of the source. The rule behind the calls is not given here.
# Assays:
# [1] = molecular target: T1, Sphingosine 1-phosphate receptor 1 (Homo sapiens, UniProt P21453); assay: Agonist activity at human S1P1 receptor assessed as cAMP accumulation by HTRF assay; assay type: functional
# Summary of the method: (§1)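 S1P1 engagement measured as cyclase activity in a homogeneous time-resolved fluorescence (HTRF) assay.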
# [2] = Solubility in water in L-lysine adduct form; assay type: physicochemical
# [3] = molecular target: Sphingosine-1-phosphate receptor 1 (Canis lupus familiaris) (UniProt W5VNF7); assay: Agonist activity at dog S1P1 receptor assessed as cAMP accumulation by HTRF assay relative to S1P; assay type: functional
# Mus musculus [4] = assay: Prevention of severity of disease in C57Bl/6 mouse experimental autoimmune encephalomyelitis model of multiple sclerosis at 1 mg/kg dosed for 24 days; assay type: functional, organism-based; parameters: dose 1 mg/kg
# Summary of the method: (§2)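 Female C57Bl/6 mice with EAE, a demyelinating autoimmune disease induced to model MS, given compound orally at 0.1, 0.3 or 1.0 mg/kg for 24 days alongside a vehicle group. Clinical scoring began on day 10: 0 healthy; 1 limp tail or hind-limb weakness; 2 limp tail plus limb weakness, or weakness of ≥2 limbs; 3 severe limb weakness or single-limb paralysis; 4 paralysis of ≥2 limbs; 5 death. Mean group score reported.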
# [5] = molecular target: Sphingosine 1-phosphate receptor 1 (Macaca mulatta, UniProt H9EUW9); assay: Agonist activity at monkey S1P1 receptor assessed as cAMP accumulation by HTRF assay; assay type: functional; summary of the method: as §1
# Chain of Sphingosine 1-phosphate receptor 1 (Macaca mulatta, UniProt H9EUW9) (H9EUW9 whole entry): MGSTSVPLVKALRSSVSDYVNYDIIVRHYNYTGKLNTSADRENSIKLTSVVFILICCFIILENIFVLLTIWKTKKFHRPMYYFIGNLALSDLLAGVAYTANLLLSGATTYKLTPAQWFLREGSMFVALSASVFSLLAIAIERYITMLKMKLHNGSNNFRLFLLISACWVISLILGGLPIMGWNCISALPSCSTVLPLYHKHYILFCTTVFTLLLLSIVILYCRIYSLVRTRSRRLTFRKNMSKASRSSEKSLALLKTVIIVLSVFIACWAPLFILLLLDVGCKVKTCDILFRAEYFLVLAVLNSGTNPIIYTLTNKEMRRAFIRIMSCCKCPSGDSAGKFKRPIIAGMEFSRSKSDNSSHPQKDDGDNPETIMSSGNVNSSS
# [6] = molecular target: Sphingosine 1-phosphate receptor 3 (Homo sapiens, UniProt Q99500); assay: Agonist activity at human S1P3 receptor by beta-arrestin recruitment assay
# Chain of Sphingosine 1-phosphate receptor 3 (Q99500 whole entry): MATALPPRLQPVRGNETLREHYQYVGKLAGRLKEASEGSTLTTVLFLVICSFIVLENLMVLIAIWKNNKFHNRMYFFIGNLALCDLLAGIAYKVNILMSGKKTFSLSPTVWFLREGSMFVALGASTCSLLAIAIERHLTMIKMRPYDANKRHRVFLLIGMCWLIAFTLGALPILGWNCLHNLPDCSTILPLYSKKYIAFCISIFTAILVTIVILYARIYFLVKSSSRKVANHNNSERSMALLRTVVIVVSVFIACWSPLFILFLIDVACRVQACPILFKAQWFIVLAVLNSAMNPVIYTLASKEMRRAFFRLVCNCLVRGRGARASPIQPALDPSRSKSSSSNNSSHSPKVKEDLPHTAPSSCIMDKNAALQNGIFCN
# Cytochrome P450 2C9 = Cytochrome P450 2C9 (Homo sapiens, UniProt P11712); assay: Inhibition of CYP2C9 (unknown origin); assay type: ADME
# Chain of Cytochrome P450 2C9 (P11712 whole entry): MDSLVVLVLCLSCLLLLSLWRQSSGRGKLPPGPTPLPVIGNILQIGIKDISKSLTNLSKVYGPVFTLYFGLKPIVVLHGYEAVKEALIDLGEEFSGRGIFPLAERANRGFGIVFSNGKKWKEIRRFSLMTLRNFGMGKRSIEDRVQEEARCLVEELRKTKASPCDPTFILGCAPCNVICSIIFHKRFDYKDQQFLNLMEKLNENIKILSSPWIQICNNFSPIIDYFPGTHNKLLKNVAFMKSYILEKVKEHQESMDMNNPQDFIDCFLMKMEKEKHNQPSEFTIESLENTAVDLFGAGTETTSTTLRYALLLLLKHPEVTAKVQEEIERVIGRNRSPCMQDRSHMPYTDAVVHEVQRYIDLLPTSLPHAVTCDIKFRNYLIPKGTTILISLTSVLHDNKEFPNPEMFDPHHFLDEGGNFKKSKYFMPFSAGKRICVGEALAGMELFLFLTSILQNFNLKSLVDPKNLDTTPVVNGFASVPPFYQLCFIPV
# [7] = molecular target: Sphingosine 1-phosphate receptor 1 (Mus musculus) (UniProt O08530); assay: Agonist activity at mouse S1P1 receptor assessed as cAMP accumulation by HTRF assay relative to S1P; assay type: functional
# [8] = Oral bioavailability in Sprague-Dawley rat at 1 mg/kg; assay type: ADME, organism-based; settings: in vivo
# [9] = molecular target: T1, Sphingosine 1-phosphate receptor 1; assay: Agonist activity at human S1P1 receptor by beta-arrestin recruitment assay relative to S1P
# [10] = molecular target: Sphingosine 1-phosphate receptor 1 (Rattus norvegicus) (UniProt P48303); assay: Agonist activity at rat S1P1 receptor assessed as cAMP accumulation by HTRF assay relative to S1P; assay type: functional
# Chain of Sphingosine 1-phosphate receptor 1 (Rattus norvegicus) (P48303 whole entry): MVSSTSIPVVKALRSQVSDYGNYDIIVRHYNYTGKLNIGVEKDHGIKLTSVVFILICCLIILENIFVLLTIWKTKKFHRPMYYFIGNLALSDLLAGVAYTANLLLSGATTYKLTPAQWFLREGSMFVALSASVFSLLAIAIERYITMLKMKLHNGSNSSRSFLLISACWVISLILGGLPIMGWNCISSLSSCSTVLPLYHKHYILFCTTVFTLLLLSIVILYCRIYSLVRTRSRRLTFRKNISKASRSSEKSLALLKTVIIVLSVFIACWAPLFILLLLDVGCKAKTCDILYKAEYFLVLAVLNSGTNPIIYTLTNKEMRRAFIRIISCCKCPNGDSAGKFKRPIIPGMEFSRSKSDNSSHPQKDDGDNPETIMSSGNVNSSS
# [11] = molecular target: Sphingosine-1-phosphate receptor 1 (Canis lupus familiaris, UniProt W5VNF7); assay: Agonist activity at dog S1P1 receptor assessed as cAMP accumulation by HTRF assay; assay type: functional; summary of the method: as §1
# Cytochrome P450 3A4 = Cytochrome P450 3A4 (Homo sapiens, UniProt P08684); assay: Inhibition of CYP3A4 (unknown origin); assay type: ADME
# Chain of Cytochrome P450 3A4 (P08684 whole entry): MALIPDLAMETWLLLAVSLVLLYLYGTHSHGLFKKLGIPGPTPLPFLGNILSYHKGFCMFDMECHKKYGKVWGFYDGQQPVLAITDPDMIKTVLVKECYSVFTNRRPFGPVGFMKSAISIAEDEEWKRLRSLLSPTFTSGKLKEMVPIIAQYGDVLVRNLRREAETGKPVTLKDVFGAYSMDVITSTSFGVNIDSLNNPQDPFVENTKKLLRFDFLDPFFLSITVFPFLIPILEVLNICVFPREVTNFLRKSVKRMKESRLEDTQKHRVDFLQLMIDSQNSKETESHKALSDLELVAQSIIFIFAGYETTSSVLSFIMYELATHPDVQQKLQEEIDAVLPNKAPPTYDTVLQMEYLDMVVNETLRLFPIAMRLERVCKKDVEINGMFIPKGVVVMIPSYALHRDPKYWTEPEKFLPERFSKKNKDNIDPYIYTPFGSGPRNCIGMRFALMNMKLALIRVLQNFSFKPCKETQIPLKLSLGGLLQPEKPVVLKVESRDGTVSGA
# [12] = molecular target: T1, Sphingosine 1-phosphate receptor 1; assay: Agonist activity at human S1P1 receptor assessed as cAMP accumulation by HTRF assay relative to S1P; assay type: functional
# [13] = Cmax rat at 1000 mg/kg, po; assay type: ADME, organism-based; parameters: dose 1000 mg/kg, route oral; settings: in vivo
# [14] = Systemic clearance in Sprague-Dawley rat at 1 mg/kg, iv; assay type: ADME, organism-based; parameters: dose 1 mg/kg, route intravenous; settings: in vivo
# [15] = Cmax in Sprague-Dawley rat at 1 mg/kg, po; assay type: ADME, organism-based; parameters: dose 1 mg/kg, route oral; settings: in vivo
# Cytochrome P450 2D6 = Cytochrome P450 2D6 (Homo sapiens, UniProt P10635); assay: Inhibition of CYP2D6 (unknown origin); assay type: ADME
# Chain of Cytochrome P450 2D6 (P10635 whole entry): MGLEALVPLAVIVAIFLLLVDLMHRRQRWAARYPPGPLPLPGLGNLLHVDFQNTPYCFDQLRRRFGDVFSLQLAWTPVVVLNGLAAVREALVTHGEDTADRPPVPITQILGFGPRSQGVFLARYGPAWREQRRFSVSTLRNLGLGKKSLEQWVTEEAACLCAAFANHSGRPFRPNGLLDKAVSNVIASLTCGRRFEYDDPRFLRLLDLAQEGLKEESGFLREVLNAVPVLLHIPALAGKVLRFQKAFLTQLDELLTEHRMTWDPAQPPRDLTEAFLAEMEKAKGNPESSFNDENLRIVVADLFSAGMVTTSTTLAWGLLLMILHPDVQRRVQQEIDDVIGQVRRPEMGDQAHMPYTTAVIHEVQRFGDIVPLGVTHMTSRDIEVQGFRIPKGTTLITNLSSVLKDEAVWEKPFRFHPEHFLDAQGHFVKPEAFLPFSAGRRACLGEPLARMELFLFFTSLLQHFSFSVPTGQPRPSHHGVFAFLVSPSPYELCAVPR
# [16] = Ratio of drug level in brain to plasma in Sprague-Dawley rat; assay type: ADME; settings: read-out: BPR
# Summary of the method: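 Abbreviated rat CNS distribution: a single 1.0 mg/kg oral dose, with brain and plasma drug levels measured over 6 h. Brain-to-plasma ratio derived from these levels.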
# [17] = molecular target: T2, Sphingosine 1-phosphate receptor 4 (Homo sapiens, UniProt O95977); assay: Agonist activity at human S1P4 receptor by beta-arrestin recruitment assay
# T2 sequence (O95977 whole entry): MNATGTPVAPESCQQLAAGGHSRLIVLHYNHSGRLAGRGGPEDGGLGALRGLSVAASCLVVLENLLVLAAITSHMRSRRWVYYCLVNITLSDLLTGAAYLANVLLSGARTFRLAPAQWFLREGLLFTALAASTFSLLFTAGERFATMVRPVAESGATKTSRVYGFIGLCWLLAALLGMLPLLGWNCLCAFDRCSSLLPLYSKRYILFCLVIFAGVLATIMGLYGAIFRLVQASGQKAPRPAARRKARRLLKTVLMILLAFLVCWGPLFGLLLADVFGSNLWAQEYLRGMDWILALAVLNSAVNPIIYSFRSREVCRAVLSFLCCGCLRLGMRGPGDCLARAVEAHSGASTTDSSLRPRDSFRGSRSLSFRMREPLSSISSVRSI
# Mus musculus [18] = assay: Reduction of disease index score in C57Bl/6 mouse experimental autoimmune encephalomyelitis model of multiple sclerosis at 0.1 mg/kg dosed for 24 days; assay type: functional, organism-based; parameters: dose 0.1 mg/kg; summary of the method: as §2
# Rattus norvegicus [19] = species: Rattus norvegicus; assay: Reduction in lymphocyte count in Sprague-Dawley rat; assay type: functional, organism-based
# Summary of the method: (§3)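 A PK/PD model relating plasma drug concentration to circulating lymphocyte counts was used to derive the plasma concentration that reduces lymphocytes by 50% (LL IC50, ng/mL).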
# Mus musculus [20] = assay: Reduction of disease index score in C57Bl/6 mouse experimental autoimmune encephalomyelitis model of multiple sclerosis at 0.1 to 0.3 mg/kg dosed for 24 days; assay type: functional, organism-based; summary of the method: as §2
# Rattus norvegicus [21] = species: Rattus norvegicus; assay: Toxicity in telemeterized rat assessed as effect on cardiovascular function; assay type: organism-based, Heart; settings: in vivo
# [22] = tested on: P2Y purinoceptor (Rattus norvegicus); assay: Binding affinity to P2Y purinoceptor (rat) by [35S]dATPalphaS competitive binding assay
# Mus musculus [23] = species: Mus musculus; assay: Reduction in lymphocyte count in mouse; assay type: functional, organism-based; summary of the method: as §3
# [24] = molecular target: Sphingosine 1-phosphate receptor 1 (Macaca mulatta) (UniProt H9EUW9); assay: Agonist activity at monkey S1P1 receptor assessed as cAMP accumulation by HTRF assay relative to S1P; assay type: functional
# Chain of Sphingosine 1-phosphate receptor 1 (Macaca mulatta) (H9EUW9 as listed by the source): as the sequence (H9EUW9 whole entry) above
# [25] = molecular target: Sphingosine 1-phosphate receptor 1 (Rattus norvegicus, UniProt P48303); assay: Agonist activity at rat S1P1 receptor assessed as cAMP accumulation by HTRF assay; assay type: functional; summary of the method: as §1
# Chain of Sphingosine 1-phosphate receptor 1 (Rattus norvegicus, UniProt P48303) (P48303 whole entry): as the sequence (P48303 whole entry) above
# Cytochrome P450 1A2 = Cytochrome P450 1A2 (Homo sapiens, UniProt P05177); assay: Inhibition of CYP1A2 (unknown origin); assay type: ADME
# [26] = Volume of distribution at steady state in Sprague-Dawley rat at 1 mg/kg, iv; assay type: ADME, organism-based; parameters: dose 1 mg/kg, route intravenous; settings: in vivo, read-out: Vdss
# [27] = Solubility in water in crystal phase; assay type: physicochemical
# [28] = molecular target: T3, Sphingosine 1-phosphate receptor 4 (Homo sapiens) (UniProt O95977); assay: Agonist activity at human S1P4 receptor by beta-arrestin recruitment assay relative to S1P
# T3 sequence (whole entry): T2 sequence (O95977 whole entry)
# [29] = Drug level in rat brain at 1 mg/kg, po dosed for 6 consecutive days; assay type: ADME, organism-based; parameters: dose 1 mg/kg, route oral; settings: read-out: Drug uptake
# Summary of the method: (§4)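 Repeat-dose rat CNS distribution: 1.0 mg/kg given on six consecutive days. Plasma, brain and CSF were sampled over the 24 h after the last dose. Average concentrations in brain and plasma gave the brain-to-plasma ratio.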
# [30] = AUC (0 to infinity) in Sprague-Dawley rat at 1 mg/kg, iv or at 1 mg/kg, po; assay type: ADME, organism-based; settings: plasma
# [31] = molecular target: Voltage-gated inwardly rectifying potassium channel KCNH2 (Homo sapiens, UniProt Q12809); assay: Binding affinity to human ERG
# Chain of Voltage-gated inwardly rectifying potassium channel KCNH2 (Q12809 whole entry): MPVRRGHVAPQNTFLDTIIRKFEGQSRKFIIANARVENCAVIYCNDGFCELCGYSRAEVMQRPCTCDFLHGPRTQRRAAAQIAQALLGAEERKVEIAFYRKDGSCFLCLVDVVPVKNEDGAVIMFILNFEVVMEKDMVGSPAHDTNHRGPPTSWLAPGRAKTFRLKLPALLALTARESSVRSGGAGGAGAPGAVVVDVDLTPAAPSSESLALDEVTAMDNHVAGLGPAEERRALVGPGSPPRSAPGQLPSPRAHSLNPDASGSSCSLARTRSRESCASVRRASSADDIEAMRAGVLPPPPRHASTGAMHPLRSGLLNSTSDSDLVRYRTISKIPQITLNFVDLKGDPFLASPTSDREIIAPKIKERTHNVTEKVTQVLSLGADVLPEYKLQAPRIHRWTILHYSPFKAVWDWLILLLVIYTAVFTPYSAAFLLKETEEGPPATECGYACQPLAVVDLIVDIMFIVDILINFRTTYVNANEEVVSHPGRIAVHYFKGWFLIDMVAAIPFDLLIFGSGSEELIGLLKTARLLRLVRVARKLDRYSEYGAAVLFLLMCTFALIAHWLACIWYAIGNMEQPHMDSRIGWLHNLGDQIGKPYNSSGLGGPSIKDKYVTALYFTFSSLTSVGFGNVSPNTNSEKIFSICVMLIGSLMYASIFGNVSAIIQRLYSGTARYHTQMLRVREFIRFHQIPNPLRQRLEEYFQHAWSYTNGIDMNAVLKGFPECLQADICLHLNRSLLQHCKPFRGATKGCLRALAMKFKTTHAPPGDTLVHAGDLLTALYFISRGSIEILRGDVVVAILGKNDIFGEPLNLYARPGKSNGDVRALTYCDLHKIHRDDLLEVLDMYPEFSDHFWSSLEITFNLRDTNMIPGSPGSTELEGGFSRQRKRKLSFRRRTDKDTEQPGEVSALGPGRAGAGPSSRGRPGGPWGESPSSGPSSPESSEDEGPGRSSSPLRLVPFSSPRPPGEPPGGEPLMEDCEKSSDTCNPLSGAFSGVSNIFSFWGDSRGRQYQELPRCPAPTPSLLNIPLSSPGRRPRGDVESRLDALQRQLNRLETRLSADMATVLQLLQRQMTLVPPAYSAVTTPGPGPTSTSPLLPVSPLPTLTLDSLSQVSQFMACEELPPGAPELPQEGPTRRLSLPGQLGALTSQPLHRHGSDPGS
# [32] = molecular target: T1, Sphingosine 1-phosphate receptor 1; assay: Agonist activity at human S1P1 receptor by beta-arrestin recruitment assay
# Cytochrome P450 2C19 = Cytochrome P450 2C19 (Homo sapiens, UniProt P33261); assay: Inhibition of CYP2C19 (unknown origin); assay type: ADME
# Chain of Cytochrome P450 2C19 (P33261 whole entry): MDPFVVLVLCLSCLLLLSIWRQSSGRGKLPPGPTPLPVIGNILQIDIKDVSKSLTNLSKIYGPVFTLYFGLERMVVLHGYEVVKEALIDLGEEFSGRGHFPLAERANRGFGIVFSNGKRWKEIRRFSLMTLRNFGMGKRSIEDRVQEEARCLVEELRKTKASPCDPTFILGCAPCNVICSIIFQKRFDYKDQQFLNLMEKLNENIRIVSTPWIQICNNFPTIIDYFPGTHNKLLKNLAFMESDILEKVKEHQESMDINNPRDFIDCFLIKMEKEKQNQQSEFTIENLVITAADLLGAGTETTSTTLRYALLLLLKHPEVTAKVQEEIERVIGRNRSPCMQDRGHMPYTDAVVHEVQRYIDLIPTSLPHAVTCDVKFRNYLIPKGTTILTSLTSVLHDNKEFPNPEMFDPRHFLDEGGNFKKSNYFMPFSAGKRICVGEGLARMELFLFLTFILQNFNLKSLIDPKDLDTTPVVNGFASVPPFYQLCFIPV
# [33] = molecular target: T4, Sphingosine 1-phosphate receptor 5 (Homo sapiens, UniProt Q9H228); assay: Agonist activity at human S1P5 receptor by beta-arrestin recruitment assay
# T4 sequence (Q9H228 whole entry): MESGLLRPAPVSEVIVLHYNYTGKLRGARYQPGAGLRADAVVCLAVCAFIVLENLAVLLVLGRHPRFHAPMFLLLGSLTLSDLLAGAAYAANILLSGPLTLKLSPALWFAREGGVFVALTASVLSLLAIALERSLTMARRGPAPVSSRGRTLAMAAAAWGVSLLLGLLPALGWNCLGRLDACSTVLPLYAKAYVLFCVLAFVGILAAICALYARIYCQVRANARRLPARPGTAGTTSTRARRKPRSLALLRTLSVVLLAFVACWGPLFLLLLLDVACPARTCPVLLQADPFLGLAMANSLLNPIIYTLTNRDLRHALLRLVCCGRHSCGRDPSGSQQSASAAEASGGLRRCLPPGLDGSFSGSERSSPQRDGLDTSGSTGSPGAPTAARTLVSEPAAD
# [34] = Drug level in rat plasma at 1 mg/kg, po dosed for 6 consecutive days; assay type: ADME, organism-based; parameters: dose 1 mg/kg, route oral; summary of the method: as §4
# [35] = molecular target: T4, Sphingosine 1-phosphate receptor 5; assay: Agonist activity at human S1P5 receptor by beta-arrestin recruitment assay relative to S1P
# [36] = Tmax in Sprague-Dawley rat at 1 mg/kg, po; assay type: ADME, organism-based; parameters: dose 1 mg/kg, route oral; settings: in vivo
# [37] = Ratio of drug level in rat brain to plasma at 1 mg/kg, po dosed for 6 consecutive days; assay type: ADME, organism-based; parameters: dose 1 mg/kg, route oral; settings: read-out: BPR; summary of the method: as §4
# [38] = Activation of Inward rectifier potassium channel in human atrial myocytes; assay type: cell-based; settings: Cardiac atrium
# [39] = Elimination half life in Sprague-Dawley rat at 1 mg/kg, po; assay type: ADME, organism-based; parameters: dose 1 mg/kg, route oral; settings: in vivo, read-out: beta t1/2 (converted)
# [40] = molecular target: Sphingosine 1-phosphate receptor 2 (Homo sapiens, UniProt O95136); assay: Agonist activity at human S1P2 receptor by beta-arrestin recruitment assay
# [41] = molecular target: Sphingosine 1-phosphate receptor 1 (Mus musculus, UniProt O08530); assay: Agonist activity at mouse S1P1 receptor assessed as cAMP accumulation by HTRF assay; assay type: functional; summary of the method: as §1
# T1 sequence (P21453 whole entry): as the sequence (H9EUW9 whole entry) above, with S3P, L12H, T37I, R41K, P189S, M241I, D365E counted along it
smiles,measurement,setting,value
CC(C)Oc1ccc(COc2ccc3c(c2)c(Cl)c2n3CC[C@@H]2CC(=O)O)cc1C(F)(F)F,EC50,[1],0.021 nM
same,solubility,[2],> 100 mg/mL
same,Emax,[3],59%
same,Activity,Mus musculus [4],Active
same,EC50,[5],0.058 nM
same,EC50,[6],> 10000 nM
same,IC50,Cytochrome P450 2C9,> 50000 nM
same,Emax,[7],95%
same,bioavailability,[8],56.6%
same,Emax,[9],112%
same,Emax,[10],81%
same,EC50,[11],0.049 nM
same,IC50,Cytochrome P450 3A4,> 50000 nM
same,Emax,[12],99%
same,Cmax,[13],72200 ng/mL
same,clearance,[14],1.54 mL/min/kg
same,Cmax,[15],584 ng/mL
same,IC50,Cytochrome P450 2D6,> 50000 nM
same,Kp,[16],0.27
same,EC50,[17],85 nM
same,Activity,Mus musculus [18],inactive
same,IC50,Rattus norvegicus [19],0.0254 µg/mL
same,Activity,Mus musculus [20],Dose-dependent effect
same,Activity,Rattus norvegicus [21],Non-toxic
same,IC50,[22],Not Active
same,IC50,Mus musculus [23],0.0183 µg/mL
same,Emax,[24],84%
same,EC50,[25],0.05 nM
same,IC50,Cytochrome P450 1A2,> 50000 nM
same,Vd,[26],0.831 L/kg
same,solubility,[27],< 0.001 mg/mL
same,Emax,[28],29%
same,concentration at 6 days,[29],568 ng/mL
same,AUC(0-inf),[30],6160 ng·h/mL
same,Activity,[31],Not Active
same,EC50,[32],0.62 nM
same,IC50,Cytochrome P450 2C19,> 50000 nM
same,EC50,[33],19 nM
same,concentration at 6 days,[34],352 ng/mL
same,Emax,[35],59%
same,Tmax,[36],4.67 h
same,Kp at 6 days,[37],1.61
same,EC50,[38],8.9 nM
same,half-life,[39],5.09 h
same,EC50,[40],> 10000 nM
same,EC50,[41],0.064 nM
